Test results taken from ChEMBL document CHEMBL5055631, “Antitumor properties of novel sesquiterpene lactone analogs as NFκB inhibitors that bind to the IKKβ ubiquitin-like domain (ULD)” (Eur J Med Chem, 2021).

How the values were obtained:
Type in all cases: functional
[1] = system: HCT-116; assay: Anticancer activity against human HCT-116 cells assessed as cell growth inhibition incubated for 48 hrs by SRB method
Method in brief: (§1)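 NCI-60 panel (DTP). Cells in RPMI 1640 with 5% FBS, 2 mM L-glutamine, seeded at 5,000–40,000 per well by doubling time and preincubated 24 h at 37 °C, 5% CO2. Time-zero plates TCA-fixed. DMSO stocks diluted in medium with gentamicin, tested at 100 μM, 10 μM, 1 μM, 0.1 μM and 10 nM for 48 h. Cells fixed with cold TCA, stained with SRB, absorbance read at 515 nm.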

[2] = system: UACC-62; assay: Anticancer activity against human UACC-62 cells assessed as cell growth inhibition incubated for 48 hrs by SRB method
Method in brief: (§2)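 NCI-60 panel, SRB assay. Cells grown in RPMI 1640 with 5% FBS and 2 mM L-glutamine, seeded at 5,000–40,000 cells/well depending on doubling time, and preincubated 24 h at 37 °C with 5% CO2. Time-zero plates were TCA-fixed. Compounds came from DMSO stocks and were tested at 100 μM, 10 μM, 1 μM, 0.1 μM and 10 nM for 48 h. Cells were fixed with cold TCA and stained with 0.4% SRB, and the dye was solubilized in 10 mM Tris base with A515 read.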

[3] = system: TK-10; assay: Anticancer activity against human TK-10 cells assessed as cell growth inhibition incubated for 48 hrs by SRB method; method in brief: as §2
[4] = system: CCRF-CEM; assay: Anticancer activity against human CCRF-CEM cells assessed as cell growth inhibition incubated for 48 hrs by sulforhodamine B assay
[5] = system: RPMI-8226; assay: Anticancer activity against human RPMI-8226 cells assessed as cell growth inhibition incubated for 48 hrs by SRB method
[6] = system: SR; assay: Anticancer activity against human SR cells assessed as cell growth inhibition incubated for 48 hrs by SRB method; method in brief: as §1
[7] = system: A549; assay: Anticancer activity against human A549 cells assessed as cell growth inhibition incubated for 48 hrs by SRB method; method in brief: as §1
[8] = system: EKVX; assay: Anticancer activity against human EKVX cells assessed as cell growth inhibition incubated for 48 hrs by SRB method; method in brief: as §1
[9] = system: HOP-62; assay: Anticancer activity against human HOP-62 cells assessed as cell growth inhibition incubated for 48 hrs by SRB method; method in brief: as §1
[10] = system: MOLT-4; assay: Anticancer activity against human MOLT-4 assessed as cell growth inhibition incubated for 48 hrs by SRB method
[11] = system: HOP-92; assay: Anticancer activity against human HOP-92 cells assessed as cell growth inhibition incubated for 48 hrs by SRB method
[12] = system: K562; assay: Anticancer activity against human K562 cells assessed as cell growth inhibition incubated for 48 hrs by SRB method
[13] = system: HL-60(TB); assay: Anticancer activity against human HL-60(TB) cells assessed as cell growth inhibition incubated for 48 hrs by SRB method
[14] = system: NCI-H226; assay: Anticancer activity against human NCI-H226 cells assessed as cell growth inhibition incubated for 48 hrs by SRB method; method in brief: as §1
[15] = system: NCI-H23; assay: Anticancer activity against human NCI-H23 cells assessed as cell growth inhibition incubated for 48 hrs by SRB method; method in brief: as §1
[16] = system: NCI-H460; assay: Anticancer activity against human NCI-H460 cells assessed as cell growth inhibition incubated for 48 hrs by SRB method; method in brief: as §1
[17] = system: NCI-H522; assay: Anticancer activity against human NCI-H522 cells assessed as cell growth inhibition incubated for 48 hrs by SRB method
[18] = system: COLO 205; assay: Anticancer activity against human COLO 205 cells assessed as cell growth inhibition incubated for 48 hrs by SRB method
[19] = system: HCC 2998; assay: Anticancer activity against human HCC 2998 cells assessed as cell growth inhibition incubated for 48 hrs by SRB method; method in brief: as §1
[20] = system: HCT-15; assay: Anticancer activity against human HCT-15 cells assessed as cell growth inhibition incubated for 48 hrs by SRB method; method in brief: as §1
[21] = system: HT-29; assay: Anticancer activity against human HT29 cells assessed as cell growth inhibition incubated for 48 hrs by SRB method; method in brief: as §1
[22] = system: KM12; assay: Anticancer activity against human KM12 cells assessed as cell growth inhibition incubated for 48 hrs by SRB method; method in brief: as §1
[23] = system: SW-620; assay: Anticancer activity against human SW-620 cells assessed as cell growth inhibition incubated for 48 hrs by SRB method
[24] = system: SF-268; assay: Anticancer activity against human SF-268 cells assessed as cell growth inhibition incubated for 48 hrs by SRB method; method in brief: as §1
[25] = system: SF-295; assay: Anticancer activity against human SF-295 cells assessed as cell growth inhibition incubated for 48 hrs by SRB method; method in brief: as §1
[26] = system: SF-539; assay: Anticancer activity against human SF-539 cells assessed as cell growth inhibition incubated for 48 hrs by SRB method
[27] = system: SNB-19; assay: Anticancer activity against human SNB-19 cells assessed as cell growth inhibition incubated for 48 hrs by SRB method; method in brief: as §1
[28] = system: SNB-75; assay: Anticancer activity against human SNB-75 cells assessed as cell growth inhibition incubated for 48 hrs by SRB method
[29] = system: LOX IMVI; assay: Anticancer activity against human LOX IMVI cells assessed as cell growth inhibition incubated for 48 hrs by SRB method
[30] = system: Malme-3M; assay: Anticancer activity against human MALME-3M cells assessed as cell growth inhibition incubated for 48 hrs by SRB method
[31] = system: M14; assay: Anticancer activity against human M14 cells assessed as cell growth inhibition incubated for 48 hrs by SRB method; method in brief: as §1
[32] = system: MDA-MB-435; assay: Anticancer activity against human MDA-MB-435 cells assessed as cell growth inhibition incubated for 48 hrs by SRB method; method in brief: as §1
[33] = system: SK-MEL-28; assay: Anticancer activity against human SK-MEL-28 cells assessed as cell growth inhibition incubated for 48 hrs by SRB method; method in brief: as §1
[34] = system: UACC-257; assay: Anticancer activity against human UACC-257 assessed as cell growth inhibition incubated for 48 hrs by SRB method; method in brief: as §2
[35] = system: IGROV-1; assay: Anticancer activity against human IGROV-1 cells assessed as cell growth inhibition incubated for 48 hrs by SRB method; method in brief: as §1
[36] = system: OVCAR-4; assay: Anticancer activity against human OVCAR-4 cells assessed as cell growth inhibition incubated for 48 hrs by SRB method
[37] = system: OVCAR-5; assay: Anticancer activity against human OVCAR-5 cells assessed as cell growth inhibition incubated for 48 hrs by SRB method
[38] = system: OVCAR-8; assay: Anticancer activity against human OVCAR-8 cells assessed as cell growth inhibition incubated for 48 hrs by SRB method; method in brief: as §1
[39] = system: NCI/ADR-RES; assay: Anticancer activity against human NCI/ADR-RES cells assessed as cell growth inhibition incubated for 48 hrs by SRB method; method in brief: as §1
[40] = system: 786-0; assay: Anticancer activity against human 786-0 cells assessed as cell growth inhibition incubated for 48 hrs by SRB method; method in brief: as §1
[41] = system: A498; assay: Anticancer activity against human A498 cells assessed as cell growth inhibition incubated for 48 hrs by SRB method; method in brief: as §1
[42] = system: ACHN; assay: Anticancer activity against human ACHN cells assessed as cell growth inhibition incubated for 48 hrs by SRB method; method in brief: as §1
[43] = system: CAKI-1; assay: Anticancer activity against human CAKI-1 cells assessed as cell growth inhibition incubated for 48 hrs by SRB method; method in brief: as §1
[44] = system: RXF 393; assay: Anticancer activity against human RXF 393 cells assessed as cell growth inhibition incubated for 48 hrs by SRB method; method in brief: as §1
[45] = system: UO-31; assay: Anticancer activity against human UO-31 cells assessed as cell growth inhibition incubated for 48 hrs by SRB method
Method in brief: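 NCI-60 panel, SRB assay. Time-zero plates were TCA-fixed. Compounds came from DMSO stocks and were tested at 100 μM, 10 μM, 1 μM, 0.1 μM and 10 nM for 48 h. Cells were fixed with cold TCA and stained with 0.4% SRB, and the dye was solubilized in 10 mM Tris base with A515 read.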

[46] = system: PC-3; assay: Anticancer activity against human PC-3 cells assessed as cell growth inhibition incubated for 48 hrs by SRB method; method in brief: as §1
[47] = system: DU-145; assay: Anticancer activity against human DU-145 cells assessed as cell growth inhibition incubated for 48 hrs by SRB method; method in brief: as §1
[48] = system: MCF7; assay: Anticancer activity against human MCF7 cells assessed as cell growth inhibition incubated for 48 hrs by SRB method; method in brief: as §1
[49] = system: MDA-MB-231; assay: Anticancer activity against human MDA-MB-231 cells assessed as cell growth inhibition incubated for 48 hrs by SRB method; method in brief: as §1
[50] = Anticancer activity against human HS 578T cells assessed as cell growth inhibition incubated for 48 hrs by SRB method
[51] = system: BT-549; assay: Anticancer activity against human BT-549 cells assessed as cell growth inhibition incubated for 48 hrs by SRB method; method in brief: as §1
[52] = system: T47D; assay: Anticancer activity against human T47D cells assessed as cell growth inhibition incubated for 48 hrs by SRB method; method in brief: as §1
[53] = system: MDA-MB-468; assay: Anticancer activity against human MDA-MB-468 cells assessed as cell growth inhibition incubated for 48 hrs by SRB method; method in brief: as §1

C=C1C(=O)O[C@@H]2C3O[C@]3(C)CC/C=C(\C)CC[C@@H]12 (stereo partly specified)
GI50 [1]: 10000 nM | GI50 [2]: 3480 nM | GI50 [3]: 10000 nM

C=C1C(=O)O[C@H]2[C@H]1CC/C(COC(=O)NCCc1cccc(OC)c1)=C\CC[C@@]1(C)O[C@@H]21
GI50 [4]: 340 nM | GI50 [5]: 910 nM | GI50 [6]: 510 nM | GI50 [7]: 7280 nM | GI50 [8]: 1780 nM | GI50 [9]: 4390 nM | GI50 [10]: 2090 nM | GI50 [11]: 1840 nM | GI50 [12]: 610 nM | GI50 [13]: 1360 nM | GI50 [14]: 1570 nM | GI50 [15]: 1860 nM | GI50 [16]: 3940 nM | GI50 [17]: 1020 nM | GI50 [18]: 1550 nM | GI50 [19]: 1680 nM | GI50 [1]: 710 nM | GI50 [20]: 1020 nM | GI50 [21]: 1140 nM | GI50 [22]: 4270 nM | GI50 [23]: 520 nM | GI50 [24]: 1780 nM | GI50 [25]: 7260 nM | GI50 [26]: 1490 nM | GI50 [27]: 1430 nM | GI50 [28]: 1470 nM | GI50 [29]: 1340 nM | GI50 [30]: 1840 nM | GI50 [31]: 1290 nM | GI50 [32]: 1580 nM | GI50 [33]: 1730 nM | GI50 [34]: 1990 nM | GI50 [2]: 6230 nM | GI50 [35]: 1530 nM | GI50 [36]: 1260 nM | GI50 [37]: 990 nM | GI50 [38]: 1780 nM | GI50 [39]: 2250 nM | GI50 [40]: 2260 nM | GI50 [41]: 2950 nM | GI50 [42]: 1370 nM | GI50 [43]: 2350 nM | GI50 [44]: 1120 nM | GI50 [3]: 1190 nM | GI50 [45]: 670 nM | GI50 [46]: 1610 nM | GI50 [47]: 1390 nM | GI50 [48]: 2300 nM | GI50 [49]: 890 nM | GI50 [50]: 490 nM | GI50 [51]: 1560 nM | GI50 [52]: 3430 nM | GI50 [53]: 850 nM
